# Measurements from ChEMBL document CHEMBL2034865, “Cytotoxic alkaloids from Fusarium incarnatum associated with the mangrove tree Aegiceras corniculatum” (2012).
# Assays:
# Assay type in all cases: functional
# K562 = assay: Antiproliferative activity against human K562 cells
# Method in brief: (§1)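 HUVEC and K562 (DSM ACC 10) cells were exposed to compounds and growth was scored against untreated controls. The readout is GI50, the concentration that cuts growth of treated cells to half that of untreated cells.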
# HUVEC = assay: Antiproliferative activity against HUVEC cells; details: Homo sapiens; method in brief: as §1
# HeLa = assay: Cytotoxicity against human HeLa cells
# Method in brief: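 HeLa cervix carcinoma cells (DSM ACC 57) were treated with compounds. The readout is CC50, the concentration that kills 50% of treated cells.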
SMILES,GI50 (K562),GI50 (HUVEC),CC50 (HeLa)
C/C=C(\C)C(=O)NCC(C)C,> 300 µM,> 300 µM,> 300 µM
CC1=CC(=O)/C(=C(\C)N)C(=O)O1,9 µM,68.2 µM,104 µM
O=C(CO)c1cccn1CCc1ccc(O)cc1 [FUSARINE],> 200 µM,> 200 µM,> 200 µM

# More lines, main results first:
GI50 (K562),SMILES,GI50 (HUVEC),CC50 (HeLa)
33.3 µM,CC(=O)N1CCc2c([nH]c3ccccc23)C1,41.1 µM,23.8 µM
37.6 µM,CC1=CC(=O)/C(=C(\C)NCCc2ccc(O)cc2)C(=O)O1 [FUSAMINE],37.3 µM,23.3 µM
0.17 µM,Cc1ccc(NC(=O)c2ccc(CN3CCN(C)CC3)cc2)cc1Nc1nccc(-c2cccnc2)n1 [IMATINIB],18.5 µM,65.8 µM
